This is a sample that favours compounds with a hit; in the whole collection about 27% have one here.
Cav32 inh: Cav3.2 calcium influx blockers – cell-based, Fluo-4 calcium fluorescence, FDSS, MLSMR library, primary screen; actives 4% (n = 100,000); B-score at 10 µM; Cav3.2-expressing cells; stronger effect = lower value; Voltage-dependent T-type calcium channel subunit alpha-1H (Homo sapiens), O95180; AID 449739, 2010;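 active = single-dose well whose peak fluorescence ratio is a statistical outlier from its plate by either plate-standardised score or position-corrected B-score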
CYP2C19 inhib: blockers of cytochrome P450 2C19 activity – biochemical, luminescence, ADME assay, primary screen | P33261 | CYP2C19 Supersomes, luciferin-H EGE luminescence, 30 min | inhibition, % at 5 µM | actives 21% (n = 96,000) | AID 778, 2007;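 active = CYP2C19 inhibition above a set limit at 5 µM in the primary screen, cut at about 50% in these data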;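 note: plate controls were negative control wells for no effect and 2.5 mM tranylcypromine positive control for full effect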
Target sequence (P33261 whole entry, looked up): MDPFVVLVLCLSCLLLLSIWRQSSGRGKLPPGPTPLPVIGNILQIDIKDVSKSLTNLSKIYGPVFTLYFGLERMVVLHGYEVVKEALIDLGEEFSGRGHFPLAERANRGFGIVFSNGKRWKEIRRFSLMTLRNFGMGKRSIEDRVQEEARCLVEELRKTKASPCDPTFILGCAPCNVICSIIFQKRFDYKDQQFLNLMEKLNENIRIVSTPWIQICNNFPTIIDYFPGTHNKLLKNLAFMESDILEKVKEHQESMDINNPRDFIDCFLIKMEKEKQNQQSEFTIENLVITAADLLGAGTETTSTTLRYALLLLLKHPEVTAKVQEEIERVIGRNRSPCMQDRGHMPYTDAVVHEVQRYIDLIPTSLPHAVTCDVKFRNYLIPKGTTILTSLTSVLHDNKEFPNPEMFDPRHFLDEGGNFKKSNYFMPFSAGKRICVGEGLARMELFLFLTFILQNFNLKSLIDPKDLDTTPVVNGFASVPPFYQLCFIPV
CYP2C9 activ: human CYP2C9 activators, primary screen, biochemical, luminescence. recombinant CYP2C9, luciferin-H conversion; stronger effect = higher value; factor 1 = untreated enzyme, 0 = blocked. activation factor at 5 µM. actives 1.4% (n = 96,000). AID 1024, 2008. Cytochrome P450 2C9 (Homo sapiens), P11712;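 active = activation factor of 2 or more for CYP2C9 at a 5 µM dose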;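 note: 0 = sulfaphenazole-blocked wells and 1 = vehicle-only wells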
Rev-RRE block: HIV-1 Rev-RRE binding inhibitors, primary screen, biochemical, FRET, protein-RNA interaction; inhibition, % at 8 µM; Rev peptide-RRE RNA binding; actives 0.79% (n = 97,000);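 active = inhibition above the screen-wide mean plus 3 SD, cut at about 35% in these data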;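 note: 0% = median DMSO wells and 100% = median Neomycin B control wells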
Target sequence (P05866 whole entry, looked up): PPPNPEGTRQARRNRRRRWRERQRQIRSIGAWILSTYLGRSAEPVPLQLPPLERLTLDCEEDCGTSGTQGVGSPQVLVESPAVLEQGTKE
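Test system – labelled RRE RNA duplex and labelled Rev peptide · Reagent – labelled Rev peptide · Doses – one concentration, 8 µM nominal · Incubation – 5 + 15 min at 25 °C · Signal – FRET fluorescence readout · Read-out basis – % inhibition of FRET ratio versus controls · Control set – DMSO wells as 0% and neomycin B wells as 100% inhibition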
CYP2C9 inhib: blockers of cytochrome P450 2C9 activity – biochemical, luminescence, ADME assay, primary screen | P11712 | CYP2C9 Supersomes, luciferin-H conversion | inhibition, % at 5 µM | actives 20% (n = 96,000) | AID 777, 2007;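 active = blocking of liver enzyme CYP2C9 beyond about 50% at 5 µM, limit read from the data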
CYP2C19 act: human CYP2C19 activators, primary screen, biochemical, luminescence. AID 1025, 2008. 96,000 tested, under 10 active. Cytochrome P450 2C19 (Homo sapiens), P33261. activation factor at 5 µM. recombinant CYP2C19, luciferin-H EGE luminescence; stronger effect = higher value; 0 = fully inhibited enzyme, 1 = untreated enzyme;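 active = activation factor of at least 2 at 5 µM in the primary screen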;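 note: 0 = wells with 2.5 mM tranylcypromine and 1 = vehicle-only wells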
Starred values were filed as active, the others as inactive; . = not tested or not shown; [ ] = dose if it differs, or a comment.

SMILES | Cav32 inh | CYP2C19 inhib | CYP2C9 activ | Rev-RRE block | CYP2C9 inhib | CYP2C19 act
Cc1cc(C)c2c(n1)nn1c(N3CCN(c4ccccc4)CC3)cc(C)nc21 | -1.5 | 19 | 0.8 | 9 | 20 | 0.8
COc1ccc(C2=Nn3c(nnc3-c3ccco3)SC2)cc1 | 0.75 | 56* | 0.4 | 3 | 64* | 0.4
CCN(CC)S(=O)(=O)c1ccc2[nH]cc(C(=O)NCCC3=CCCCC3)c(=O)c2c1 | -1.2 | 76* | 0.1 | 11 | 91* | 0.2
Cc1cc(C(=O)NCc2ccco2)cs1 | -0.83 | 49 | 0.5 | . | 48 | 0.5
O=C(c1ccc2c(c1)OCO2)N1CCCC(c2ccccc2)C1 (stereo not given) | -1.2 | 87* | 0.9 | -3 | 8 | 0.1
CNc1nc(OCC(F)(F)F)nc(N2CCOCC2)n1 | 0.27 | -3 | 1 | 3 | -2 | 1
O=S1(=O)C=C(SCc2ccc(Cl)c(Cl)c2)Nc2ccccc21 | 0.19 | 68* | 0.3 | 2 | 71* | 0.3
Cc1cccc(NC(=O)CSc2nc(COc3ccccc3)nc3ccccc23)c1C | -3 | 39 | 0.1 | -4 | 90* | 0.6
O=C(N/N=C/c1ccncc1)c1cc([N+](=O)[O-])cc([N+](=O)[O-])c1O | . | 56* | 0 | 5 | 100* | 0.4
O=C(Nc1ccc(NC(=O)C2CC2)nc1)c1ccncc1 | 0.053 | 13 | 0.4 | 10 | 56* | 0.9
COc1ccc(S(=O)(=O)Cc2ccc(C(=O)N3CCN(c4ccccc4)CC3)o2)cc1 | -0.088 | 28 | 0.3 | . | 66* | 0.7
CC(=O)N1CCN(C(=S)c2ccc(-c3ccc(Cl)cc3)o2)CC1 | -0.58 | 20 | 0.8 | 4 | 15 | 0.8
C=C(C)C(=O)Nc1cccc(C2=NOC3(C2)C[C@@H](C(N)=O)N(C(=O)c2cc([N+](=O)[O-])cc([N+](=O)[O-])c2C)C3)c1 (stereo not given in full) | 0.31 | . | . | . | . | .
O=C(NC1CCCCCCC1)c1ccc(CNc2c(N3CCOCC3)c(=O)c2=O)cc1 | -0.6 | 20 | 0.6 | . | 44 | 0.8
O=C1C2CC=CCC2C(=O)N1c1cccc(OS(=O)(=O)c2ccc3ccccc3c2)c1 (stereo not given) | 1.4 | 3 | 1.6 | 7 | -63 | 1
O=C(CSc1nc2ccccc2[nH]1)Nc1cc(C(F)(F)F)ccc1N1CCOCC1 | -6.9* | 99* | 0 | 17 | 99* | 0
COc1ccccc1N=c1scc(-c2ccc3c(c2)NC(=O)CO3)n1CC1CCCO1 (stereo not given) | -3.9* | 27 | 0.8 | . | 21 | 0.7
Cc1ccccc1Nc1nc(N)nc(CSc2nnc3sc4ccccc4n23)n1 | 0.3 | -12 | 2.4* | 4 | -136 | 1.1
CC(C)c1cn(C2OC(COC(=O)c3ccccc3)C(OC(=O)c3ccccc3)C2OC(=O)c2ccccc2)c(=O)[nH]c1=O (stereo not given) | -1 | . | . | . | . | .
O=C(Nc1cccc(-c2csc(Nc3cccc(C(F)(F)F)c3)n2)c1)c1cc([N+](=O)[O-])cc(C(F)(F)F)c1 | -0.05 | . | . | . | . | .
O=C(CCN1C(=O)CSC1=O)Nc1ccccc1 | 0.48 | -5 | 1.1 | 7 | -11 | 1
O=C(OCc1c(Cl)cccc1Cl)c1cccnc1 | -0.83 | 86* | 0.8 | 5 | 22 | 0.1
CCSc1cc(C2C(C#N)=C(N)OC(C)=C2C(=O)OC)c(C)o1 (stereo not given) | -0.48 | 90* | 0.2 | 7 | 81* | 0.1
CCOc1ccccc1CN1C(=O)c2ccccc2C1C(=O)NC(C)CC (stereo not given) | 0.059 | -2 | 1 | 2 | 1 | 1
CC(C)c1ccc(-c2noc(C3CCCN(C(=O)c4ccc(F)cc4F)C3)n2)cc1 (stereo not given) | -0.62 | 82* | 0.1 | 8 | 90* | 0.2
SMILES | Cav32 inh | CYP2C19 inhib | CYP2C9 activ | Rev-RRE block | CYP2C9 inhib | CYP2C19 act
COc1ccccc1-c1noc(-c2ccncc2)n1 | 0.2 | 89* | 0.9 | 4 | 13 | 0.1
O=C(Nc1cccc2cccnc12)c1ccc2c(c1)OCCO2 | -4.5* | 38 | 2* | 7 | -102 | 0.6
CC(=O)Nc1cccc(S(=O)(=O)N2CCCCCC2)c1 | 0.53 | 75* | 2.5* | 1 | -148 | 0.2
CCOc1cc(/C=C(/C#N)c2nc3ccccc3[nH]2)ccc1OCc1ccc(C(=O)O)o1 | 0.36 | . | . | 12 | . | .
O=S(=O)(Cc1ccccc1)Nc1ccc(S(=O)(=O)NCC2CCCO2)cc1 (stereo not given) | 0.88 | 40 | 0.6 | 6 | 41 | 0.6
CN(C)c1ncc(S(=O)(=O)c2ccccc2)c(-c2ccccc2Cl)n1 | -1.4 | 76* | 0.7 | 6 | 32 | 0.2
COc1ccc(CN2CCN(C(=O)CC(C)C)CC2)c2ccccc12 | -0.72 | 52* | 0.9 | 2 | 10 | 0.5
COc1ccc(NC(=O)C(C)N(c2ccc(C)cc2)S(C)(=O)=O)c(OC)c1 (stereo not given) | 0.32 | 90* | 0.5 | 2 | 52* | 0.1
CCCCOC(=O)n1c(=O)oc2ccccc21 | 0.41 | 15 | 1.1 | 2 | -14 | 0.8
COc1ccc(C(=O)CC2OC(=O)c3ccccc32)cc1OC (stereo not given) | 0.037 | . | . | 7 | . | .
CC(C)CN(C(=O)COC(=O)c1ccc2c(c1)NC(=O)CS2)C1CCS(=O)(=O)C1 (stereo not given) | . | 5 | 0.9 | 2 | 9 | 0.9
O=C1CC2(CCCCCC2)Oc2ccccc21 | 0.83 | . | . | . | . | .
Cc1ccccc1NC(=O)Nc1ccccc1Br | 0.43 | 12 | 1 | 6 | 3 | 0.9
CSc1ccccc1-n1nnnc1SCC(=O)NCc1cccs1 | 2.2 | . | . | 10 | . | .
Cc1ccc(CNc2ccc3c(c2)OCO3)c(C)c1 | -1.8 | 31 | 0.8 | 90*[fluorescence artefact?] | 15 | 0.7
CCOC(=O)N1CCN(c2nc(-c3ccco3)cc(C(F)(F)F)n2)CC1 | -0.73 | 42 | 0.2 | 3 | 75* | 0.6
CCc1nnc(NCC(=O)N2CCc3ccccc32)s1 | 1.5 | 48 | 0.4 | -1 | 60* | 0.5
O=C(Nc1cccc(Cl)c1N1CCCCC1)c1ccc2c(c1)OCCO2 | 0.18 | 19 | 0.3 | 12 | 65* | 0.8
COC(=O)c1sc(NC(=O)C(C)C)c(C(=O)OC)c1C | -0.39 | 53* | 0.7 | 0 | 27 | 0.5
c1cncc(CNc2ccc3c(c2)OCO3)c1 | 0.56 | 89* | 0.2 | 4 | 83* | 0.1
Nc1cc(N)nc(SCC(=O)Nc2ccc(Br)cc2Cl)n1 | 0.32 | 74* | 0.4 | . | 56* | 0.3
Cc1ccc(C2C(C#N)=C(N)SC(N)=C2C#N)o1 | -0.44 | -1 | 0.5 | 92*[fluorescence artefact?] | 48 | 1
C=CCN(c1ccc(C(=O)NCCc2ccccc2)cc1)S(C)(=O)=O | 0.57 | 10 | 1.1 | 4 | -10 | 0.9
